Assay outcomes as filed in PubChem.
In the library only some 2% were active in any assay of this set; here they are far more common.
ARNT-TACC3 inh = disrupts binding between human ARNT and TACC3 | inhibition, % at 9.99 µM | 390,000 compounds, 0.66% hits | AID 623870 | AlphaScreen His-ARNT PAS-B/GST-TACC3 binding, luminescence; TACC3 fragment carries E629A point mutation | Q9Y6A5;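 active means mean inhibition of replicates at least 50% and at least half of replicates each reaching 50%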;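 further: 0% = complete ARNT plus TACC3 wells and 100% = ARNT alone without TACC3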
Xi reactivation = activators of X-chromosome reactivation in mouse fibroblasts; XiGFP mouse fibroblasts, % GFP-positive cells imaging, 3 d; cells co-treated with 5-aza-dC sensitizer; scaled so ellipticine positive control = 100%; activation, % at 7.58 µM; AID 743238; 360,000 compounds, 0.055% hits;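 active means mean normalized replicate activation at least 10% and every replicate at or above 10%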;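 further: 0% = median of on-plate neutral control wells and 100% = ellipticine 6 µM median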
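assay system = SV40-immortalized XiGFP fibroblast cells, line 68-5-11 | buffer or medium = DMEM plus 5-aza-dC sensitizer | doses = single-point pinned compound dosing | times = 3-day compound exposure, then 15 min fixation at room temperature | benchmarks = positive control ellipticine, 6 µM final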
sPLA2-III inh = Blocks human group III sPLA2 activity. QFRET BODIPY PC-A2 liposome hydrolysis, fluorescence. inhibition, % at 12.2 µM. 370,000 compounds, 0.56% hits;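 active means inhibition above mean plus 3 SD of compounds lying within the high and low control bounds, cut at about 19% in these data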;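 further: 0% = median of test compound wells and 100% = no enzyme DMSO wells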
SR-BI DiI inh = blocks mouse SR-BI lipid uptake from DiI-HDL; Q61009; ldlA[mSR-BI] CHO cells, DiI-HDL uptake fluorescence, 3 h; inhibition, % at 12.5 µM; 320,000 compounds, 0.96% hits; AID 488896;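 active means mean replicate inhibition of at least 70% and a set share of replicates each scoring 70 or more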;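 further: 0% = median of neutral control wells and 100% = median of positive control wells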
NSD2 HMT inh = NSD2 (human) methyltransferase inhibition. NSD2 peptide methylation, AlphaScreen, 120 min. 310,000 compounds, 0.54% hits. O96028. inhibition, % at 12.5 µM. AID 743445; in the data active means inhibition above about 50%
Target sequence (O96028 whole entry, looked up): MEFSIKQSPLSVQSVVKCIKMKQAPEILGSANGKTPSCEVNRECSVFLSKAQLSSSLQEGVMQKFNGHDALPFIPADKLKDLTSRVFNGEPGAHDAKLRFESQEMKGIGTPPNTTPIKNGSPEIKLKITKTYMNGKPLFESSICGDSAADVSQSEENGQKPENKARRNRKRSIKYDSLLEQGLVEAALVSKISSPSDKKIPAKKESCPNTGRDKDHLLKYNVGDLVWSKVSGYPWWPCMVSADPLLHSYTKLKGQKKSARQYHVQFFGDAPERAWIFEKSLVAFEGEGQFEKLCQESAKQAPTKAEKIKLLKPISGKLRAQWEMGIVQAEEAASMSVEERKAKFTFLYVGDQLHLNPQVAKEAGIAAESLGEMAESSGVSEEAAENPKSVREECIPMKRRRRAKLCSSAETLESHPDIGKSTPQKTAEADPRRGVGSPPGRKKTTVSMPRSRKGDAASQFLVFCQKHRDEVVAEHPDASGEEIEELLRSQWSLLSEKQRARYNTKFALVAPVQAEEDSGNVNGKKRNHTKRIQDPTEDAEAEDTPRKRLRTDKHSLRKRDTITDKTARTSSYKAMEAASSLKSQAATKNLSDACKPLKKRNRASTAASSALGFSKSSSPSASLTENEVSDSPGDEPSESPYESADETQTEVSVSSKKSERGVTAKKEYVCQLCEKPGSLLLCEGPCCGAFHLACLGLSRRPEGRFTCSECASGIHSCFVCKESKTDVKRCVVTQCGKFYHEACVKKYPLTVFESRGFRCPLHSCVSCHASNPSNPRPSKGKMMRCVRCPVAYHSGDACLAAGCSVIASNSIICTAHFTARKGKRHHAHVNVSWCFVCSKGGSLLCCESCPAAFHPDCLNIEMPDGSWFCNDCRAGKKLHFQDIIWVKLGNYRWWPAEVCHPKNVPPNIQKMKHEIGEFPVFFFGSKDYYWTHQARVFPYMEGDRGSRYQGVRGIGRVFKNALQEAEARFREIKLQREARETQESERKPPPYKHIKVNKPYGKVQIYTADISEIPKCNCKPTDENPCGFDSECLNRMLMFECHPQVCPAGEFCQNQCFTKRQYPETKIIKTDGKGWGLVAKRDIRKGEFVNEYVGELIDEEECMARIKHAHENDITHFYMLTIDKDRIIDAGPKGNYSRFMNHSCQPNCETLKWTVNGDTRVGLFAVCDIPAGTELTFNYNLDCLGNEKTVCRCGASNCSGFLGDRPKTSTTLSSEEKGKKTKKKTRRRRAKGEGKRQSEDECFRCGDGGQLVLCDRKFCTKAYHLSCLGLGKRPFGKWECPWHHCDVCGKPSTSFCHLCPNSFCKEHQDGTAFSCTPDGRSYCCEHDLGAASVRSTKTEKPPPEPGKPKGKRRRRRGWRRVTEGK
SR-BI uptake up = activators of SR-BI mediated HDL lipid uptake; CHO ldlA[mSR-BI] cells, DiI-HDL uptake fluorescence, 3 h; 100 = double the neutral-control signal; activation, % at 12.5 µM; AID 504775; 320,000 compounds, 0.096% hits;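 active means mean replicate activation of at least 60% and every replicate at or above 60%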;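 further: 0% = median plate neutral-control signal and 100% = twice that signal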
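Assay system: CHO ldlA[mSR-BI] cells, LDL receptor-null, SR-BI overexpressing; medium: Ham's F12 with 0.5% BSA, HEPES 25 mM, pH 7.4; also added: DiI-HDL 10 µg/mL; timing: 3 h uptake period with compound, 37 °C; signal: DiI fluorescence, bottom read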
sPLA2 confirm = human GIII-sPLA2 inhibition, confirmation. inhibition, % at 12.2 µM. recombinant hGIII-sPLA2, BODIPY PC-A2 QFRET fluorescence. 2,000 compounds, 34% hits. shares compounds with sPLA2-III inh. AID 743280;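 active means mean inhibition across triplicates above the hit cutoff set in the earlier primary screen, cut at about 19% in these data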;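 further: 0% = enzyme with DMSO and 100% = DMSO wells lacking enzyme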
BODIPY interf = optically interferes with 535nm fluorescence in sPLA2 counter-screen | 2,000 compounds, 8.5% hits | BODIPY FL product fluorescence interference, QFRET | shares compounds with sPLA2-III inh | AID 743282 | inhibition, % at 12.2 µM;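 active means average inhibition above the solvent-only control mean plus 3 SD, cut at about 6% in these data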;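 further: 0% = DMSO with substrate plus product and 100% = DMSO with substrate alone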
BODIPY interf DR = 535nm optical interference dose response, HGIII-sPLA2 counter-screen. 240 tested, under 10 active. IC50, µM. shares compounds with sPLA2-III inh. BODIPY FL product fluorescence interference, cell-free;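 active means IC50 at or below 10 µM; inactive means IC50 above 10 µM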
Active calls of the source: *.

`O=C(/C=C/c1cccs1)NC(=S)NNC(=O)Cc1cccs1` gave ARNT-TACC3 inh 21.2, sPLA2-III inh 29.3*, SR-BI DiI inh -5.7, NSD2 HMT inh 10.7, SR-BI uptake up 5.7, sPLA2 confirm 39.0*, BODIPY interf -7.0 and BODIPY interf DR >122.
`O=C1C(=Cc2cccc(Cl)c2)CCc2ccccc21` gave Xi reactivation 0.0, sPLA2-III inh 20.8*, NSD2 HMT inh -0.3, sPLA2 confirm -1.3 and BODIPY interf -2.6.
For CCCCN1/C(=C/c2ccc3ccccc3[n+]2CC)Sc2ccccc21 the results were ARNT-TACC3 inh -2.1, SR-BI DiI inh 31.6, NSD2 HMT inh 26.1 and SR-BI uptake up -31.6.
For Cc1cc2c3c([nH]c2cc1S(=O)(=O)NCc1ccc(CN2CCCCCC2)o1)CC(C)(C)CC3=O the results were ARNT-TACC3 inh 3.2, Xi reactivation 0.1, sPLA2-III inh -9.5, SR-BI DiI inh 1.5, NSD2 HMT inh -4.8 and SR-BI uptake up -1.5.
Screening CC1(C)Cc2ccccc2-c2nnnn21 returned ARNT-TACC3 inh -2.7, sPLA2-III inh 23.0*, SR-BI DiI inh -6.3, NSD2 HMT inh -2.9, SR-BI uptake up 6.3, sPLA2 confirm 4.5 and BODIPY interf -3.5.
Screening CCSc1nc2ccc(C)cc2cc1C#N returned ARNT-TACC3 inh 1.5, Xi reactivation 0.1, sPLA2-III inh 4.3, SR-BI DiI inh 31.8, NSD2 HMT inh -1.9 and SR-BI uptake up -31.8.
`C[C@@H]1CN([C@@H](C)CO)C(=O)c2cccc(NS(=O)(=O)c3ccc(F)cc3)c2O[C@H]1CN(C)Cc1ccccc1` gave ARNT-TACC3 inh -11.3 and Xi reactivation 0.0.
Cc1ccc(NC(=S)NNC(=O)c2ccc(N3CCOCC3)c([N+](=O)[O-])c2)cc1Cl was read as ARNT-TACC3 inh 7.3, Xi reactivation 0.0, sPLA2-III inh 16.5, SR-BI DiI inh -24.4, NSD2 HMT inh 4.1 and SR-BI uptake up 24.4.
For COc1ccc(NC(=O)c2ccc3c(c2)CCN3S(C)(=O)=O)cc1 the results were Xi reactivation 0.0, sPLA2-III inh 11.4 and NSD2 HMT inh -0.5.
`COc1cccc(-n2c(N)c(C#N)c3ccc([N+](=O)[O-])cc3c2=O)c1` gave Xi reactivation 0.3, sPLA2-III inh 25.8*, NSD2 HMT inh 0.2, sPLA2 confirm 5.8 and BODIPY interf -0.8.
COc1ccc(C2(c3ccc(OC)cc3)NC(=O)N(CC(=O)NCC(C)c3ccccc3)C2=O)cc1 (configuration not stated) was read as ARNT-TACC3 inh 2.7, Xi reactivation -0.1, sPLA2-III inh -25.5, SR-BI DiI inh -14.3 and NSD2 HMT inh -2.7.
`COc1ccc(CC(N)c2csc(NC(=O)c3cc(C(C)(C)C)nn3Cc3ccccc3)n2)cc1` (configuration not stated) gave Xi reactivation 0.4, sPLA2-III inh 24.1*, NSD2 HMT inh 0.9, sPLA2 confirm 4.3 and BODIPY interf -4.6.
`CCC(C)(NC(=O)c1ccccc1)C(=O)O` (configuration not stated) gave ARNT-TACC3 inh -5.7, sPLA2-III inh 22.7*, SR-BI DiI inh -17.5, NSD2 HMT inh -2.3, SR-BI uptake up 17.5, sPLA2 confirm 1.6 and BODIPY interf -5.6.
`O=C(NNC(=S)NC1CC2C=CC1C2)c1cccnc1` (configuration not stated) gave ARNT-TACC3 inh -16.3, Xi reactivation 0.1, sPLA2-III inh 22.0*, SR-BI DiI inh -2.8, NSD2 HMT inh -2.0, SR-BI uptake up 2.8, sPLA2 confirm 21.2* and BODIPY interf -8.0.
O=C(NCCCN1CCOCC1)c1ccc(S(=O)(=O)Nc2cccc(C(F)(F)F)c2)cc1 was read as ARNT-TACC3 inh -4.2, Xi reactivation -0.1, sPLA2-III inh 1.3, SR-BI DiI inh -21.6, NSD2 HMT inh -2.5 and SR-BI uptake up 21.6.
Screening O=C(NN1C(=O)c2ccccc2NC1c1ccccn1)c1ccc([N+](=O)[O-])cc1 (configuration not stated) returned ARNT-TACC3 inh -4.5, Xi reactivation 0.1, sPLA2-III inh 24.9*, SR-BI DiI inh -4.8, NSD2 HMT inh -0.5, SR-BI uptake up 4.8, sPLA2 confirm 8.8 and BODIPY interf -4.8.
Screening O=C(CN1C(=O)NC2(CCCC2)C1=O)Nc1cccc(C(F)(F)F)c1 returned Xi reactivation 0.0, sPLA2-III inh -0.4, SR-BI DiI inh -0.5, NSD2 HMT inh -4.7 and SR-BI uptake up 0.5.
For CCOC(=O)C1(CCc2ccccc2)CCN(C(=O)c2cc(C)nc(C)n2)CC1 the results were ARNT-TACC3 inh -9.4, Xi reactivation 0.1, sPLA2-III inh -1.4, SR-BI DiI inh 14.6, NSD2 HMT inh -0.5 and SR-BI uptake up -14.6.
`CCOC(=O)c1c(C(F)(F)F)cc(-c2ccc(F)cc2)nc1C` gave ARNT-TACC3 inh -6.4, Xi reactivation -0.1, sPLA2-III inh 4.5, SR-BI DiI inh 30.0, NSD2 HMT inh 3.5 and SR-BI uptake up -30.0.
Screening CC(C)C(N)c1csc(NC(=O)Nc2cccc(Cl)c2)n1 (configuration not stated) returned Xi reactivation 0.1, sPLA2-III inh 22.4*, NSD2 HMT inh 8.2, sPLA2 confirm 8.4 and BODIPY interf -9.1.
Screening CC(C)NC(=S)NC(c1ccccc1)(c1ccccc1)c1ccccc1 returned ARNT-TACC3 inh 3.6, Xi reactivation 0.0, sPLA2-III inh 21.6*, SR-BI DiI inh -18.8, NSD2 HMT inh -2.7, SR-BI uptake up 18.8, sPLA2 confirm 29.0* and BODIPY interf -12.5.
CCCCn1c(/C=N/Nc2nc3ccccc3[nH]2)nc2ccccc21 was read as ARNT-TACC3 inh 5.7, Xi reactivation 0.1, sPLA2-III inh 35.4*, SR-BI DiI inh 50.4, NSD2 HMT inh 13.0, SR-BI uptake up -50.4, sPLA2 confirm 31.1* and BODIPY interf -18.3.
`O=c1cc(-c2ccccc2)cc(-c2ccccc2)n1O` gave ARNT-TACC3 inh 11.8, Xi reactivation 0.0, sPLA2-III inh 21.4*, SR-BI DiI inh -8.5, SR-BI uptake up 8.5, sPLA2 confirm 12.3 and BODIPY interf -10.4.
